We go through twelve compounds from publication PMC9463105 (Chemmedchem, 2022).

One series is described as follows: Cell viability assay. It is filed as cell-based. The settings on record: human, HFF cells; for viability at 7 days, 10 µM: Cell‐based assays [at 10 μM] Cell viability %, triplicate, mean.
In the next series the target is T1, HCMV pUL89‐C (Human cytomegalovirus, UniProt P16732).
T1 sequence (P16732 418-674 limits assumed): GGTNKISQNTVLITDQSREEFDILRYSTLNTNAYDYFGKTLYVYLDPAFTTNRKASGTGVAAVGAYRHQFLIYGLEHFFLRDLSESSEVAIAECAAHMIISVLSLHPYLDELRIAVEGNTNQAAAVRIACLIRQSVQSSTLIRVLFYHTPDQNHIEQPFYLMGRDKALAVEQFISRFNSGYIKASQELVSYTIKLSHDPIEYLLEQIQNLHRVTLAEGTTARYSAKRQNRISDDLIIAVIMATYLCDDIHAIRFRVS
The series is described as follows: In vitro pUL89‐C endonuclease assay. It counts as biochemical. The settings on record: for inhibition at 10 µM: read-out: Nuclease inhibition % at 10 μM; for IC50: IC50, dose response, duplicate.

A further series concerns the target T2, pUL89‐C (Human cytomegalovirus, UniProt P16732).
T2 sequence (P16732 418-674 limits assumed): T1 sequence (P16732 418-674 limits assumed)
The series is described as follows: pUL89‐C thermal shift assay. It counts as binding, Human cytomegalovirus (HCMV). The settings on record: 20 μM compound, compared to DMSO control. A digest of the protocol: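 pUL89-C was expressed in E. coli and Ni-purified via a C-terminal His tag. Test compound (20 μM) was incubated with 4 μg of this protein in 5 mM MnCl2, 30 mM Tris pH 8, 50 mM NaCl for 25 min at room temperature, with 1% DMSO final. Sypro Orange was the dye. ΔTm is the mean derivative Tm vs DMSO vehicle, triplicates, with at least two independent determinations.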

For the next series, the system named is HCMV ADCREGFP virus. The series is described as follows: HCMV replication assay. It is filed as cell-based, Human cytomegalovirus (HCMV). Conditions: HFF cells, triplicate, mean.

As usually defined, the CC50 is the concentration at which the toxic effect on the cells reaches its halfway point. Low readings indicate harm at low concentration, high ones better tolerance by the cells. `Nc1nc(O)c2ncn(COC(CO)CO)c2n1` [Compound 1, ganciclovir, reference compound] displayed a CC50 at 7 days in the series “Cell viability assay” of more than 50 µM.
Usually viability stands for a read-out of living cells in per cent, often relative to untreated cells. Lower therefore signals a greater loss of cells. The term inhibition denotes the percentage by which the read-out fell short of the control. Take `COC(=O)c1nc(Cl)c2cccnc2c1O` [Compound 13]: the viability at 7 days, 10 µM in the series “Cell viability assay” came to 96 ± 1%. Moreover, the inhibition at 10 µM on HCMV pUL89‐C came out at 16 ± 2.5%.
In the series “Cell viability assay”, `O=C(O)c1nc(-c2ccc(C(F)(F)F)cc2)c2cccnc2c1O` [Compound 14] gave a viability at 7 days, 10 µM of 97 ± 0.9%. Moreover, the inhibition at 10 µM on HCMV pUL89‐C turned out to be 19 ± 0.1%.
By IC50 is commonly meant the midpoint of a concentration-inhibition curve. Read a low IC50 as greater potency in that assay. In the series “Cell viability assay”, `O=C(NCc1ccc(F)cc1)c1nc(Cl)c2cccnc2c1O` [Compound 15a] showed a CC50 at 7 days of 60 ± 2.4 µM and a viability at 7 days, 10 µM of 97 ± 2.3%. Moreover, the “ΔTm (thermal shift)” value at pUL89‐C is more than 0. On HCMV pUL89‐C, half-maximal inhibition (IC50) was put at 4.3 ± 1.2 µM and the inhibition at 10 µM was found to be 49 ± 4.7%.
In “Cell viability assay”, `O=C(NCc1ccc(Cl)c(Cl)c1)c1nc(Cl)c2cccnc2c1O` [Compound 15b] yielded a CC50 at 7 days of more than 50 µM and a viability at 7 days, 10 µM of 95 ± 1%. For the same compound, on HCMV pUL89‐C, the IC50 was found to be 13 ± 3.8 µM and the inhibition at 10 µM came to 33 ± 5.3%.
Compound `O=C(NCc1ccc(F)c(Cl)c1)c1nc(Cl)c2cccnc2c1O` [Compound 15c] displayed a viability at 7 days, 10 µM in the series “Cell viability assay” of 100 ± 5.7%. Moreover, the inhibition at 10 µM on HCMV pUL89‐C stood at 15 ± 2%.
In “Cell viability assay”, `Cc1ccc(CNC(=O)c2nc(Cl)c3cccnc3c2O)cc1` [Compound 15d] gave a CC50 at 7 days of more than 50 µM and a viability at 7 days, 10 µM of 96 ± 1.5%. Further, the “ΔTm (thermal shift)” value on pUL89‐C was more than 0. In addition, the inhibition at 10 µM on HCMV pUL89‐C is 66 ± 13%.
Take `COCCNC(=O)c1nc(Cl)c2cccnc2c1O` [Compound 15f]: the viability at 7 days, 10 µM in the series “Cell viability assay” was 96 ± 2.1%. Moreover, the “Cell‐based assays [at 10 μM] Inhibition %” value in the series on HCMV ADCREGFP virus is reported as “insignificant”. Besides, on HCMV pUL89‐C, the concentration for half-maximal inhibition (IC50) stood at 5.7 ± 0.39 µM and the inhibition at 10 µM is 51 ± 14%.
With `Cc1ccc(CNC(=O)c2nc(-c3ccccc3)c3cccnc3c2O)cc1` [Compound 16a], in “Cell viability assay”, the CC50 at 7 days was more than 100 µM and the viability at 7 days, 10 µM worked out at 99 ± 2.6%. At pUL89‐C, the “ΔTm (thermal shift)” value was more than 0. The inhibition at 10 µM on HCMV pUL89‐C turned out to be 71 ± 2.4%.
In “Cell viability assay”, `COc1cccc(-c2nc(C(=O)NCc3ccc(C)cc3)c(O)c3ncccc23)c1` [Compound 16b] returned a CC50 at 7 days of more than 60 µM and a viability at 7 days, 10 µM of 76 ± 1.7%. Moreover, on HCMV pUL89‐C, half-maximal inhibition (IC50) required 24 ± 5.4 µM and the inhibition at 10 µM was determined as 52 ± 3.6%.
In the series “Cell viability assay”, `O=C(NCc1ccc(F)cc1)c1nc(-c2ccccc2F)c2cccnc2c1O` [Compound 16d] gave a viability at 7 days, 10 µM not above 70%. Also, on HCMV pUL89‐C, the inhibition at 10 µM stood at 17 ± 8.7%.
The like results for `O=C(NCc1ccc(F)cc1)c1nc(-c2cccc(Cl)c2)c2cccnc2c1O` [Compound 16e] were, in that order, not above 70% and 8.2 ± 1.9%.
